Data from ChEMBL document CHEMBL3822424, “Design and synthesis of 1H-pyrazolo[3,4-c]pyridine derivatives as a novel structural class of potent GPR119 agonists” (Bioorg Med Chem Lett, 2016).
≈ marks a conversion by molar mass, not a printed value.

Tests used:
[1] = target: T1, Glucose-dependent insulinotropic receptor (Homo sapiens, UniProt Q8TDV5); experiment: Agonist activity at human GPR119 expressed in Flp-In-T-Rex-HEK293 cells after 30 mins by cAMP accumulation assay; assay type: functional, cell-based
T1 sequence (Q8TDV5 whole entry): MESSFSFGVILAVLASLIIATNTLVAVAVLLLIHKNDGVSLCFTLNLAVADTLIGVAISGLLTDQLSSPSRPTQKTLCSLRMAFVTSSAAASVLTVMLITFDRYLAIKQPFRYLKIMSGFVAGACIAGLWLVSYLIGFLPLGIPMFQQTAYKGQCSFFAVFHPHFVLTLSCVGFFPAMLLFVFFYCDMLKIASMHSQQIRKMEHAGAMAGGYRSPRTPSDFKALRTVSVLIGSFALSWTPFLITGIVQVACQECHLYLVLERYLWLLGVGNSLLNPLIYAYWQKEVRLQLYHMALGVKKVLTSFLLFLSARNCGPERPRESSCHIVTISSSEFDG
Outline: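 Flp-In-T-Rex-HEK293 cells overexpressing human GPR119, induced with tetracycline for 24 h, plated at 5000 cells/well in D-MEM assay buffer with 1 mM IBMX and 0.01% BSA. Cells exposed to compound for 30 min at 37 °C. cAMP read by HTRF kit (HiRange). Response = stimulated minus basal cAMP. EC50 = concentration giving 50% of maximal response.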

[2] = Drug metabolism in human liver microsomes after 15 mins; assay type: ADME; details: read-out: Drug metabolism
Outline: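 Compound incubated 15 min with human liver microsomes at 1 mg protein/mL; result expressed as percent metabolized.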

[3] = Thermodynamic solubility of the compound in phosphate buffer at pH 6.8; assay type: physicochemical; details: read-out: Therm_solubility
Outline: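 Thermodynamic solubility measured in pH 6.8 phosphate buffer.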

[4] = Clearance in Sprague-Dawley rat at 3 mg/kg, iv; assay type: ADME, organism-based; details: in vivo
[5] = Volume of distribution at steady state in Sprague-Dawley rat at 3 mg/kg, iv; assay type: ADME, organism-based; details: in vivo, read-out: Vdss
[6] = Half life in Sprague-Dawley rat at 3 mg/kg, iv; assay type: ADME, organism-based; details: in vivo
[7] = AUC (0 to infinity) in Sprague-Dawley rat at 10 mg/kg, po; assay type: ADME, organism-based; set-up: dose 10 mg/kg, time infinity, route oral; details: in vivo
[8] = Oral bioavailability in Sprague-Dawley rat at 10 mg/kg; assay type: ADME, organism-based; details: in vivo
[9] = Permeability of the compound at pH 6.2 by PAMPA; assay type: ADME; details: read-out: permeability

| EC50 [1] | metabolised at 0.25 h [2] | SMILES | other results |
| --- | --- | --- | --- |
| 23 nM | 3.9% | CC(C)(OC(=O)N1CCC(n2ncc3cc(-c4ccc(S(C)(=O)=O)cc4)ncc32)CC1)C(F)F | – |
| 42 nM | 24.1% | CC(C)OC(=O)N1CCC(n2ncc3cc(-c4ccc(S(C)(=O)=O)cc4)ncc32)CC1 | solubility thermodynamic [3]: 0.67 µg/mL (≈ 1.51 µM) |
| 177 nM | – | CC(C)OC(=O)N1CCC(n2ncc3cc(Oc4ccc(S(C)(=O)=O)cc4)ncc32)CC1 | – |
| 97 nM | – | CC(C)OC(=O)N1CCC(n2ncc3cc(-c4ccc(C(N)=O)cc4F)ncc32)CC1 | – |
| 20 nM | – | CC(C)(C)OC(=O)N1CCC(n2ncc3cc(-c4ccc(S(C)(=O)=O)cc4)ncc32)CC1 | – |
| 11 nM | 79.8% | CC(C)COC(=O)N1CCC(n2ncc3cc(-c4ccc(S(C)(=O)=O)cc4)ncc32)CC1 | – |
| 30 nM | 44.1% | Cc1ccc(N2CCC(n3ncc4cc(-c5ccc(S(C)(=O)=O)cc5)ncc43)CC2)nc1 | – |
| 63 nM | – | CC(C)(C)OC(=O)N1CCC(n2nnc3cc(-c4ccc(S(C)(=O)=O)cc4)ccc32)CC1 | – |
| 15 nM | 35.8% | CCc1cnc(N2CCC(n3ncc4cc(-c5cc(F)c(C(=O)NCCO)cc5F)ncc43)CC2)nc1 | solubility thermodynamic [3]: 0.69 µg/mL (≈ 1.36 µM) |
| 46 nM | – | CC(C)OC(=O)N1CCC(n2ncc3cc(-c4cc(F)c(C(=O)N(C)C)cc4F)ncc32)CC1 | – |
| 10 nM | 2.1% | CC(C)(OC(=O)N1CCC(n2ncc3cc(-c4ccc(S(C)(=O)=O)cc4F)ncc32)CC1)C(F)F | solubility thermodynamic [3]: < 0.06 µg/mL |
| 52 nM | – | CC(C)OC(=O)N1CCC(n2ncc3cc(-c4cc(F)c(C(N)=O)cc4F)ncc32)CC1 | – |
| 220 nM | – | CC(C)CCN1CCC(n2ncc3cc(-c4ccc(S(C)(=O)=O)cc4)ncc32)CC1 | – |
| 27 nM | – | CC(C)OC(=O)N1CCC(n2ncc3cc(-c4ccc(S(C)(=O)=O)cc4F)ncc32)CC1 | – |
| 266 nM | – | CC(C)OC(=O)N1CCC(n2ncc3cc(Oc4cccc(S(C)(=O)=O)c4)ncc32)CC1 | – |
| 4 nM | 14.3% | CCc1cnc(N2CCC(n3ncc4cc(-c5ccc(S(C)(=O)=O)cc5F)ncc43)CC2)nc1 | solubility thermodynamic [3]: 0.34 µg/mL (≈ 0.707 µM); clearance [4]: 12.7 mL/min/kg; Vd [5]: 0.537 L/kg; half-life [6]: 37 min; AUC(0-inf) [7]: 1930 ng·h/mL; bioavailability [8]: 12.6%; Papp [9]: 112 ×10⁻⁶ cm/s |
| 31 nM | – | CC(C)(C)OC(=O)N1CCC(n2ncc3cc(-c4ccc(S(C)(=O)=O)cc4)ccc32)CC1 | – |
| 92 nM | – | CC(C)OC(=O)N1CCC(n2ncc3cc(-c4cc(F)c(C(=O)NCCO)cc4F)ncc32)CC1 | – |
| 10 nM | – | CCNC(=O)c1cc(F)c(-c2cc3cnn(C4CCN(C(=O)OC(C)C)CC4)c3cn2)cc1F | – |
| 14 nM | – | CCCNC(=O)c1cc(F)c(-c2cc3cnn(C4CCN(C(=O)OC(C)C)CC4)c3cn2)cc1F | – |
| 197 nM | – | CC(C)OC(=O)N1CCC(n2ncc3cc(-c4ccc(S(C)(=O)=O)nc4)ncc32)CC1 | – |
| 13 nM | 20.3% | CCc1cnc(N2CCC(n3ncc4cc(-c5ccc(S(C)(=O)=O)cc5)ncc43)CC2)nc1 | – |
